# Compounds with a hit are over-represented: about 2.2% of the library has one in this group of screens.
# ASAP1 GAP inh: blocks human ASAP1-stimulated Arf1 GTP hydrolysis; GDP FP detection; AID 624377; 360,000 compounds, 0.19% hits; inhibition, % at 16.5 µM; in the data active = inhibition above about 25%;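 note: 0% = vehicle with enzyme and substrate and 100% = no enzyme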
# Target sequence (Q9ULH1 325-724 limits assumed): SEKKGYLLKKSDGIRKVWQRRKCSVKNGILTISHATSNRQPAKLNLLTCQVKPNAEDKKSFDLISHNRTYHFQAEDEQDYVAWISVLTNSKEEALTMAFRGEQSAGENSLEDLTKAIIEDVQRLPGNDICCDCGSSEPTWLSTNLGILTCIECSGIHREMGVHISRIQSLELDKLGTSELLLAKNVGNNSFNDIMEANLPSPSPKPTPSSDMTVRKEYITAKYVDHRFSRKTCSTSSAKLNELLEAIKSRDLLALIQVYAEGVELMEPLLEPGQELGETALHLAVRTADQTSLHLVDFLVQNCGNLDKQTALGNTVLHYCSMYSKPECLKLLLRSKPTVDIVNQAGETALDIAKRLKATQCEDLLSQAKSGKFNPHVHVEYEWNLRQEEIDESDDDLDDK
# ARFGAP1 inhibitor: inhibitors of rat ARFGAP1; Q62848; Arfgap1-stimulated ARF1 GTP hydrolysis, GDP FP detection; inhibition, % at 16.5 µM; 360,000 compounds, 0.26% hits; AID 651572;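 active = inhibition above a per-plate limit, mean inhibition of low control wells plus 3 SD, cut at about 25% in these data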;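 note: 0% = DMSO wells with enzyme and 100% = wells lacking Arfgap1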
# Target sequence (Q62848 1-136 limits assumed): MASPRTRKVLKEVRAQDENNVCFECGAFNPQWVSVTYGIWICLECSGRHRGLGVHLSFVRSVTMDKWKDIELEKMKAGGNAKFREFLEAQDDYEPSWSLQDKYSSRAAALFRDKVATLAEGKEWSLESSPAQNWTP
#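 material = rat Arfgap1 catalytic domain, aa 1-136 | also added = human ARF1(Δ1-17)-GTP substrate | compound dosing = one concentration, 16.5 µM, DMSO 1.26% | times = GTP hydrolysis reaction 2 h at 25 °C | measured by = FP, GDP Alexa 633 tracer displaced from anti-GDP antibody, 620/688 nm | evaluation = percent inhibition of Arfgap1-stimulated GTP hydrolysis | replication = single well per compound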
# rCAG binder: binds r(CAG) RNA repeats | 370,000 compounds, 1.3% hits | inhibition, % at 3 µM | r(CAG) RNA repeat, TO-PRO-1 dye displacement fluorescence;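 active = inhibition above the plate cutoff, the mean of all test compounds on that plate plus 3 SD, cut at about 35% in these data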;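 note: 0% = DMSO alone and 100% = 100 µM mitoxantrone as full dye displacement; higher means more dye released from RNA so lower well fluorescence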
# NadD block: blocks S. aureus nicotinate mononucleotide adenylyltransferase | purified NadD enzyme, colorimetric absorbance read-out | inhibition, % at 20 µM | 360,000 compounds, 0.78% hits; in the data active = inhibition above about 26%
# Numbers without * were called inactive; nt = no result shown.
SMILES,ASAP1 GAP inh,ARFGAP1 inhibitor,rCAG binder,NadD block
O=C(/C=C1\NC2(CCCC2)Cc2ccccc21)C(=O)N/N=C/c1ccc(O)c(O)c1,13,2,18,38*
O=C(Nc1ccc(F)cc1)OCc1cn(Cc2cccc(Cl)c2)nn1,nt,nt,0,nt
CCC1=NN2C(=N)/C(=C\c3ccc(OCc4cc(=O)n5nc(CC)sc5n4)c(OC)c3)C(=O)N=C2S1,-5,0,21,44*
O=C(N/N=C/c1cc(Br)cc(Br)c1O)c1cccc(S(=O)(=O)N2CCOCC2)c1,4,6,5,35*
Cc1ccc(/C=C2/SC(=S)N(C3CCCCC3)C2=O)o1,8,-4,55*,25
C=C(C)C(O)Cc1c(OC)ccc(C(=O)/C=C/c2ccc(O)cc2)c1O (centres undefined),6,15,13,-3
O=S(=O)(Nc1nc2ccccc2nc1Cl)c1cccc(C(F)(F)F)c1,7,-2,42*,1
Nc1ccc(CNC(=O)OCC2c3ccccc3-c3ccccc32)cc1,10,11,1,-2
CC1(C(=O)NCc2ccccc2Br)CCN1C(=O)Cc1ccc(-c2ccccc2)cc1 (centres undefined),10,-3,3,-8
Cc1ccc2nc(N3C(=O)C(O)=C(C(=O)c4ccco4)C3c3cccs3)sc2c1 (centres undefined),3,7,31,21
Cc1c(Cc2ccccc2)sc(/N=C/c2c(O)ccc3ccccc23)c1C(N)=O,nt,nt,nt,36*
Cc1cc2c(SCC(=O)Nc3cccc(O)c3)ncnc2s1,24,14,54*,7
O=C1c2ccc(-c3ccc(F)cc3OCc3ccccc3)cc2S(=O)(=O)c2cccc(C(=O)N3CCN(c4ncc(Br)cn4)CC3)c21,10,-7,21,58*
O=C(Nc1ccccc1)c1ccccc1NS(=O)(=O)c1ccc(Cl)s1,2,3,60*,-10
Cc1ccc(NC2=C/C(=N/S(=O)(=O)c3cccs3)c3ccccc3C2=O)cc1,33*,7,18,4
Cc1ccc2c(c1)N(CCCC(=O)NCc1cccs1)C(=O)CO2,nt,nt,-1,nt
O=C(O)CCNc1cc(N2CCN(C(=O)c3ccco3)CC2)c2noc3c2c1C(=O)c1ccccc1-3,0,14,68*,28
COc1ccccc1NC(=O)C1=C(C)NC(SCC(=O)c2ccccc2)=C(C#N)C1c1ccco1 (centres undefined),nt,nt,nt,36*
O=C(CCN1C(=O)/C(=C/c2ccc(F)cc2)SC1=S)NC1C=CS(=O)(=O)C1 (centres undefined),2,-7,2,-5
COc1cc(/C=C2\C(=N)N3N=C(S(C)(=O)=O)SC3=NC2=O)ccc1OCCOc1ccc(C)cc1,-10,8,24,33*
COc1ccc(C2NN=C(c3c[nH]c4ccccc34)C2O)cc1 (centres undefined),-2,4,21,5
Cc1c(N2C(=O)c3ccccc3C2=O)c(=O)n(-c2ccccc2)n1C,-8,-5,-1,-2
O=C(C=P(c1ccccc1)(c1ccccc1)c1ccccc1)c1ccccc1-c1ccccc1C(=O)C=P(c1ccccc1)(c1ccccc1)c1ccccc1,-8,0,8,56*
COc1cc(/C=C2\C(=N)N3N=C(N4CCOCC4)SC3=NC2=O)ccc1OC(=O)c1ccccc1,-18,-4,27,37*
CCn1nc(C(=O)Nc2ccc(S(=O)(=O)Nc3ncccn3)cc2)c2ccccc2c1=O,-6,-4,4,1
SMILES,ASAP1 GAP inh,ARFGAP1 inhibitor,rCAG binder,NadD block
O=C(CCN1C(=O)/C(=C/C=C/c2ccccc2)SC1=S)Nc1ccccn1,6,4,9,37*
CCOC(=O)CCCN(c1[nH]c(C)c(C)c1C#N)S(=O)(=O)c1ccc(C)cc1,5,-1,0,-5
CN1OC[C@@H]2CN(Cc3ccc(Cl)cc3)[C@H](c3ccc(-n4ccnc4)cc3)C[C@@H]21,-8,6,1,6
CCCCc1c(-c2ccccc2OC)ncn1CCc1ccccc1Cl,-5,-6,-3,4
C=CCN=C1NC(c2cccc(F)c2)C(C(=O)OC)=C(C)N1C (centres undefined),-2,-14,2,nt
O=C1NC(=Nc2ccccc2)S/C1=C\c1cccn1-c1ccccc1,-8,-18,13,38*
C=CCn1c(SCc2c(Cl)cccc2Cl)nnc1-c1cccc(C)c1,nt,nt,1,nt
CCCC(=O)NCc1ccc2c(c1)cc(C)n2C,6,33*,-2,-1
Cc1cc(-c2n[nH]c(=S)n2/N=C/c2ccccc2[N+](=O)[O-])n[nH]1,2,-1,2,0
COC1=CC(=O)C(O)=C(CCCCCCC/C=C/CCCCCCCC2=C(O)C(=O)C=C(OC)C2=O)C1=O,nt,nt,nt,51*
CC(/C=C1\SC(=S)N(CCC(=O)Nc2ccccc2O)C1=O)=C\c1ccccc1,3,5,15,34*
CCOC(=O)[C@]12CCCC=C1N(Cc1ccc(OC)cc1)C(=O)[C@@H]2CC(=O)NCc1cccc(C(F)(F)F)c1,nt,nt,2,nt
COC(=O)C[C@H]1CC[C@@H](NC(=O)c2ccncc2)[C@@H](CO)O1,2,-2,2,nt
CCN1/C(=C/c2ccc3cc(C)ccc3[n+]2CC)Sc2ccc3sccc3c21,nt,nt,nt,44*
O=C(N/N=C/c1ccccc1Br)c1cccc(S(=O)(=O)N2CCOCC2)c1,1,5,6,14
CN(C)/C=C/c1onc(-c2c(Cl)cccc2Cl)c1C#N,13,1,11,2
CCOC(=O)c1cc2c(=O)n3cccc(C)c3nc2n(Cc2ccco2)c1=NC(=O)c1ccc(C)cc1,nt,nt,nt,0
CCN1CCN(c2cc(N3CCN(C(=O)c4ccco4)CC3)c3c4c(onc24)-c2ccccc2C3=O)CC1,nt,nt,nt,45*
Nc1[nH]c(C(=O)c2ccccc2)c(-c2cccc(C(F)(F)F)c2)c1C(=O)c1c[nH]c2ccccc12,14,9,9,nt
Oc1ccc2ccccc2c1/C=N/Nc1nnc(-c2ncc[nH]2)c2ccccc12,4,1,12,51*
COc1ccc(Cl)cc1NC(=O)CSc1nnc(Cc2ccc(C)cc2)c(=O)[nH]1,0,-1,75*,5
O=C1CSC(=S)N1N=Cc1c(O)ccc2ccccc12,-9,-3,23,34*
COc1cccc2c1C(=O)c1c(O)c3c(c(O)c1C2=O)C[C@@](O)(C(=O)CO)C[C@@H]3OC1CC(N)C(O)C(C)O1 (some centres undefined),0,3,10,53*
Cc1ccc2nc(N3C(=O)C(O)=C(C(=O)c4ccc(C)o4)C3c3ccc(O)cc3)sc2c1 (centres undefined),2,-5,69*,17
Cc1cc(C)cc(-n2c(C)cc(/C=C3\C(=N)N4N=C(CC(C)C)SC4=NC3=O)c2C)c1,-2,-13,1,35*
CN1CCc2c(sc3nc(SCC(N)=O)n(-c4ccc(Cl)cc4)c(=O)c23)C1,-15,0,14,8
O=C(O)CN1C(=O)/C(=C\c2ccc(OC(=O)c3ccco3)cc2)SC1=S,-1,-5,25,2
O=C(NCCO)c1ccc2nc(-c3ccco3)c(-c3ccco3)nc2c1,1,-7,54*,-1
COc1ccc(CC(N)c2csc(Nc3nncc4ccccc34)n2)cc1 (centres undefined),4,1,16,10
